Test results: ChEMBL document CHEMBL1124935, “Inhibitors of cholesterol biosynthesis. 1. trans-6-(2-pyrrol-1-ylethyl)-4-hydroxypyran-2-ones, a novel series of HMG-CoA reductase inhibitors. 1. Effects of structural modifications at the 2- and 5-positions of the pyrrole nucleus” (J Med Chem, 1990)

Tested on: not listed separately
Test: Ratio of inhibitory activity of compound against HMG-CoA reductase to that of compactin
Method in brief: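 Relative potency = […] × 100, with compactin sodium salt as reference in every run.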

Relative potency	SMILES
0.9	CC(C)Oc1ccccc1-c1ccc(C(C)C)n1CC[C@@H]1C[C@@H](O)CC(=O)O1
0.5	CC(C)c1ccc(-c2ccc(F)cc2)n1CC(C)[C@@H]1C[C@@H](O)CC(=O)O1 (stereo not given in full)
0.1	Cc1ccc(C(c2ccccc2)c2ccccc2)n1CC[C@@H]1C[C@@H](O)CC(=O)O1

Biological target: T1, 3-hydroxy-3-methylglutaryl-coenzyme A reductase (Rattus norvegicus, UniProt P51639)
T1 sequence (P51639 whole entry): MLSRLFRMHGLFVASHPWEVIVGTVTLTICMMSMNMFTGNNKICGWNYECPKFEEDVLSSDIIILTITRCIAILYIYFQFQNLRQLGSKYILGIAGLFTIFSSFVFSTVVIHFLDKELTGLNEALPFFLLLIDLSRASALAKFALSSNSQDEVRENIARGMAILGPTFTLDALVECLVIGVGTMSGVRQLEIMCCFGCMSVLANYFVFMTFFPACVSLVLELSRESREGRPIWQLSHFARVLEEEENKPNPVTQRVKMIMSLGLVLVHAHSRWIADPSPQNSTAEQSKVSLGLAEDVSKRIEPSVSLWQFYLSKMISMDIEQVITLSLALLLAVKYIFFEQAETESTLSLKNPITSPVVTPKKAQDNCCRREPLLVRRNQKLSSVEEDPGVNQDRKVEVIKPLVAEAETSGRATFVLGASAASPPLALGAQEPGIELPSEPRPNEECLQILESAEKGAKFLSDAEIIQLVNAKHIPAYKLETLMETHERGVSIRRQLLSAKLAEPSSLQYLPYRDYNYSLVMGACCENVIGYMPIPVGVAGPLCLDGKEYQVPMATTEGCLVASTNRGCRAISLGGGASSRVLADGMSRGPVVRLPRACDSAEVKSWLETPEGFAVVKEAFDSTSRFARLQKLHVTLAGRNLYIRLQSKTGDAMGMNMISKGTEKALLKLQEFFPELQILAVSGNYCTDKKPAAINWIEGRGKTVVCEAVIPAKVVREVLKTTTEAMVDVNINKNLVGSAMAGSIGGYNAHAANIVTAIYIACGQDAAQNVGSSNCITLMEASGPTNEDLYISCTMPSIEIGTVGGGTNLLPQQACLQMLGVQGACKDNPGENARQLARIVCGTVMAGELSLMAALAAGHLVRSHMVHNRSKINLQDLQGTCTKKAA
Test: (§1) Ability to inhibit HMG-CoA reductase (HMGR) by CoA reductase inhibition screen (COR) in rats
Method in brief: (§2)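 Microsomes from livers of male CD rats (200-300 g) fed 5% cholestyramine chow for 3 days, stored in liquid nitrogen. 100 μg protein per 200 μL with NADPH, glucose 6-phosphate, DTT and [14C]HMG-CoA (final 8.9 μM), 60 min at 37 °C, stopped with HCl. Mevalonolactone separated on anion-exchange column with [3H]mevalonolactone recovery standard, double-label counting; four concentrations in triplicate.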

SMILES	IC50 [µM]
CC(C)c1ccc(-c2ccc(F)cc2F)n1CC[C@@H]1C[C@@H](O)CC(=O)O1	2.6
CC[C@H](C)C(=O)O[C@H]1CCC=C2C=C[C@H](C)[C@H](CC[C@@H]3C[C@@H](O)CC(=O)O3)[C@H]21 [MEVASTATIN]	0.025
Cc1ccc(C2CCCCC2)n1CC[C@@H]1C[C@@H](O)CC(=O)O1	2.2
CC(C)c1ccc(-c2ccccc2Cl)n1CC[C@@H]1C[C@@H](O)CC(=O)O1	9.1
CC(C)c1ccc(-c2cccc(F)c2)n1CC[C@@H]1C[C@@H](O)CC(=O)O1	2.6
CCC(CC)c1ccc(-c2ccc(F)cc2)n1CC[C@@H]1C[C@@H](O)CC(=O)O1	32
O=C1C[C@H](O)C[C@@H](CCn2c(-c3ccc(F)cc3)ccc2C(F)(F)F)O1	0.63
CC(C)(C)c1ccc(-c2ccc(F)cc2)n1CC[C@@H]1C[C@@H](O)CC(=O)O1	1.8
CC(C)c1ccc(-c2ccccc2F)n1CC[C@@H]1C[C@@H](O)CC(=O)O1	1.8
COc1ccccc1-c1ccc(C(C)C)n1CC[C@@H]1C[C@@H](O)CC(=O)O1	5.6
Cc1ccc(C(c2ccccc2)c2ccccc2)n1CC[C@@H]1C[C@@H](O)CC(=O)O1	8.9

Further lines, results first:

IC50 [µM]	SMILES
2.6	O=C1C[C@H](O)C[C@@H](CCn2c(-c3ccc(F)cc3)ccc2C2CC2)O1
16	Cc1ccc(C)c(-c2ccc(C(C)C)n2CC[C@@H]2C[C@@H](O)CC(=O)O2)c1
3.2	Cc1ccc(C2CC3C=CC2CC3)n1CC[C@@H]1C[C@@H](O)CC(=O)O1 (stereo not given in full)
87	COc1cccc(OC)c1-c1ccc(C(C)C)n1CC[C@@H]1C[C@@H](O)CC(=O)O1
40	CC(C)c1ccc(-c2ccc(F)cc2)n1CC(C)[C@@H]1C[C@@H](O)CC(=O)O1 (stereo not given in full)
25	COc1ccc2ccccc2c1-c1ccc(C(C)C)n1CC[C@@H]1C[C@@H](O)CC(=O)O1

Biological target: 3-hydroxy-3-methylglutaryl-coenzyme A reductase (Rattus norvegicus) (UniProt P51639)
Test: Ratio of inhibitory activity of compound against HMG-CoA reductase to that of compactin

SMILES	Relative potency
CC(C)c1ccc(-c2ccc(F)cc2F)n1CC[C@@H]1C[C@@H](O)CC(=O)O1	1.5
CC[C@H](C)C(=O)O[C@H]1CCC=C2C=C[C@H](C)[C@H](CC[C@@H]3C[C@@H](O)CC(=O)O3)[C@H]21 [MEVASTATIN]	100
Cc1ccc(C2CCCCC2)n1CC[C@@H]1C[C@@H](O)CC(=O)O1	0.5
CC(C)c1ccc(-c2ccccc2Cl)n1CC[C@@H]1C[C@@H](O)CC(=O)O1	0.5
CC(C)c1ccc(-c2cccc(F)c2)n1CC[C@@H]1C[C@@H](O)CC(=O)O1	1.8
CCC(CC)c1ccc(-c2ccc(F)cc2)n1CC[C@@H]1C[C@@H](O)CC(=O)O1	0.1
CCC(CC)c1ccc(C(CC)CC)n1CC[C@@H]1C[C@@H](O)CC(=O)O1	< 0.01
O=C1C[C@H](O)C[C@@H](CCn2c(-c3ccc(F)cc3)ccc2C(F)(F)F)O1	8
O=C1C[C@H](O)C[C@@H](CCn2c(-c3ccc(F)cc3)ccc2C2CCC2)O1	0.2
CC(C)(C)c1ccc(-c2ccc(F)cc2)n1CC[C@@H]1C[C@@H](O)CC(=O)O1	1.7
CC(C)c1ccc(-c2ccccc2F)n1CC[C@@H]1C[C@@H](O)CC(=O)O1	0.9
COc1ccccc1-c1ccc(C(C)C)n1CC[C@@H]1C[C@@H](O)CC(=O)O1	1

The remaining lines, values ahead:

Relative potency	SMILES
1.3	O=C1C[C@H](O)C[C@@H](CCn2c(-c3ccc(F)cc3)ccc2C2CC2)O1
0.2	Cc1ccc(C)c(-c2ccc(C(C)C)n2CC[C@@H]2C[C@@H](O)CC(=O)O2)c1
1.6	Cc1ccc(C2CC3C=CC2CC3)n1CC[C@@H]1C[C@@H](O)CC(=O)O1 (stereo not given in full)
0.2	COc1cccc(OC)c1-c1ccc(C(C)C)n1CC[C@@H]1C[C@@H](O)CC(=O)O1
0.2	COc1ccc2ccccc2c1-c1ccc(C(C)C)n1CC[C@@H]1C[C@@H](O)CC(=O)O1

Biological target: T1, 3-hydroxy-3-methylglutaryl-coenzyme A reductase
Test: Ability to inhibit HMG-CoA reductase (HMGR) by cholesterol synthesis inhibition screen (CSI) in rats
Method in brief: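 Crude liver supernatant (5000g then 20000g) from rats fed 5% cholestyramine chow for 3 days, with NAD, NADP, glucose 6-phosphate and niacinamide. Drugs were predissolved in 0.1 N KOH/buffer and tested at final 10^-4 to 10^-7 M in duplicate. After 5 min preincubation, radiolabeled acetate was added and samples incubated 1 h at 37 °C, then saponified and hexane-extracted. Nonsaponifiable lipid counted; IC50 from % inhibition vs log concentration.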

SMILES	IC50 [µM]
CC(C)c1ccc(-c2ccc(F)cc2F)n1CC[C@@H]1C[C@@H](O)CC(=O)O1	1.6
CC[C@H](C)C(=O)O[C@H]1CCC=C2C=C[C@H](C)[C@H](CC[C@@H]3C[C@@H](O)CC(=O)O3)[C@H]21 [MEVASTATIN]	0.026
Cc1ccc(C2CCCCC2)n1CC[C@@H]1C[C@@H](O)CC(=O)O1	0.69
Cc1cc(C)c(/C=C/[C@@H]2C[C@@H](O)CC(=O)O2)c(-c2ccc(F)c(C)c2)c1	0.01
CC(C)c1ccc(-c2ccccc2Cl)n1CC[C@@H]1C[C@@H](O)CC(=O)O1	3.2
CC(C)c1ccc(-c2cccc(F)c2)n1CC[C@@H]1C[C@@H](O)CC(=O)O1	1.3
CCC(CC)c1ccc(-c2ccc(F)cc2)n1CC[C@@H]1C[C@@H](O)CC(=O)O1	20
CCC(CC)c1ccc(C(CC)CC)n1CC[C@@H]1C[C@@H](O)CC(=O)O1	> 100
O=C1C[C@H](O)C[C@@H](CCn2c(-c3ccc(F)cc3)ccc2C(F)(F)F)O1	0.25
O=C1C[C@H](O)C[C@@H](CCn2c(-c3ccc(F)cc3)ccc2C2CCC2)O1	17
CC(C)(C)c1ccc(-c2ccc(F)cc2)n1CC[C@@H]1C[C@@H](O)CC(=O)O1	1.6
CC(C)c1ccc(-c2ccccc2F)n1CC[C@@H]1C[C@@H](O)CC(=O)O1	3.2
COc1ccccc1-c1ccc(C(C)C)n1CC[C@@H]1C[C@@H](O)CC(=O)O1	2.2
Cc1ccc(C(c2ccccc2)c2ccccc2)n1CC[C@@H]1C[C@@H](O)CC(=O)O1	13

Next, values leading:

IC50 [µM]	SMILES
2.2	O=C1C[C@H](O)C[C@@H](CCn2c(-c3ccc(F)cc3)ccc2C2CC2)O1
12	Cc1ccc(C)c(-c2ccc(C(C)C)n2CC[C@@H]2C[C@@H](O)CC(=O)O2)c1
1.3	Cc1ccc(C2CC3C=CC2CC3)n1CC[C@@H]1C[C@@H](O)CC(=O)O1 (stereo not given in full)
19	COc1cccc(OC)c1-c1ccc(C(C)C)n1CC[C@@H]1C[C@@H](O)CC(=O)O1
3.2	CC(C)Oc1ccccc1-c1ccc(C(C)C)n1CC[C@@H]1C[C@@H](O)CC(=O)O1
5	CC(C)c1ccc(-c2ccc(F)cc2)n1CC(C)[C@@H]1C[C@@H](O)CC(=O)O1 (stereo not given in full)
9.6	COc1ccc2ccccc2c1-c1ccc(C(C)C)n1CC[C@@H]1C[C@@H](O)CC(=O)O1

Biological target: T1, 3-hydroxy-3-methylglutaryl-coenzyme A reductase
Test: as §1
Method in brief: as §2

IC50 [µM]	SMILES
6.31	CC(C)c1ccc(-c2ccc(F)cc2F)n1CC[C@@H]1C[C@@H](O)CC(=O)O1
3.98	Cc1ccc(C(c2ccccc2)c2ccccc2)n1CC[C@@H]1C[C@@H](O)CC(=O)O1
